Test results from article PMC9009525 (ACS synthetic biology, 2021).
Ends that are not written are not given here.

System: T7 Express LysY/I^q E. coli
Assay: Induction test: growth
Format: cell-based, Escherichia coli
Conditions: 0.50 mM IPTG, LB with kan, 37 °C, OD600 over nine hours
In short: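 T7 Express LysY/Iq E. coli transformed with 80 ng pETh vector carrying oncocin or a negative control, each separately. After SOC recovery, cells were pelleted and resuspended in LB with 50 µg mL-1 kanamycin. This suspension seeded LB-kanamycin (1:100) containing 0 to 0.50 mM IPTG. Cultures were shaken at 250 rpm at 37 °C for nine hours, with OD600 read every 50 minutes.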

Q: For “VDKPPYLPRPRPPRRIYNR-NH2 (C-terminus assumed) [oncocin]”, which “growth of oncocin-expressing E. coli upon induction (in words)” value is on record?
A: The value was “nearly complete growth inhibition”.
